Experiments:
[1] = system: Mus musculus; assay: Antimalarial activity against Plasmodium berghei in rodent at 80 mg/Kg measured as mean survival time over control (Delta MST); type: functional
[2] = system: Mus musculus; assay: Antimalarial activity against Plasmodium berghei in mice (Mus musculus) at 320 mg/kg measured as number of toxic deaths occurring on days 2-5 after infection; type: ADME, organism-based; set-up: dose 320 mg/kg; settings: in vivo
Method in brief: (§1)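 Mice infected with blood-induced P. berghei, five animals per group, run by the Osdene et al. method. Doses are expressed as mg primaquine diphosphate/kg. The read-out is the number of deaths attributed to toxicity occurring on days 2-5 after infection.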

[3] = system: Mus musculus; assay: Antimalarial activity against Plasmodium berghei in mice (Mus musculus) at 640 mg/kg measured as number of toxic deaths occurring on days 2-5 after infection; type: ADME, organism-based; set-up: dose 640 mg/kg; settings: in vivo; method in brief: as §1
[4] = system: Mus musculus; assay: Antimalarial activity against Plasmodium berghei in mice (Mus musculus) at 160 mg/kg measured as number of toxic deaths occurring on days 2-5 after infection; type: ADME, organism-based; set-up: dose 160 mg/kg; settings: in vivo; method in brief: as §1
[5] = system: Plasmodium cynomolgi; assay: Antimalarial activity against Plasmodium cynomolgi in Rhesus monkeys (Macaca mulatta) at 0.316 mg/kg; cured 0 of 2; type: functional
[6] = system: Plasmodium cynomolgi; assay: Antimalarial activity against Plasmodium cynomolgi in Rhesus monkeys (Macaca mulatta) at 1 mg/kg; cured 1 of 2

Question: What does the source list for COc1cc(NC(C)CCCN)c2ncccc2c1 (stereo unspecified) [PRIMAQUINE]?
Answer: Delta MST [1]: 9; Toxic deaths [2]: 5; Toxic deaths [3]: 5; Toxic deaths [4]: 2; Cures [5]: 0; Cures [6]: 1
